According to article PMC3270411 (Chemistry & biology, 2012):

Columns and labels:
[1] = target: T1, PIP4K2C (Homo sapiens, UniProt Q8TBX8); experiment: KiNativ cellular kinase profiling; assay type: cell-based; conditions: A375 cells, 1 μM, 3 hours, labeling site ATP
T1 sequence (Q8TBX8 1-421): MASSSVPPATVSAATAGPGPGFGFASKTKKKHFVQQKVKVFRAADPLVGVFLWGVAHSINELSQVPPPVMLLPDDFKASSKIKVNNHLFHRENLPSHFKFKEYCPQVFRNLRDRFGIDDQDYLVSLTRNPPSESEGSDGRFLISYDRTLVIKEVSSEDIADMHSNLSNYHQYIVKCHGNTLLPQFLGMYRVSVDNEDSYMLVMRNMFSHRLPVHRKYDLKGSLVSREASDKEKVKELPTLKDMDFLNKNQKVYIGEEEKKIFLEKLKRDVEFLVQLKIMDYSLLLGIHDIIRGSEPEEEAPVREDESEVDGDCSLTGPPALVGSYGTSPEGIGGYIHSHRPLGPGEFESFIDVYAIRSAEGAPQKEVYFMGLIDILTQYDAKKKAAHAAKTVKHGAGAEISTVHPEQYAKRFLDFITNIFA

[2] = target: p38a (Homo sapiens, UniProt Q16539); experiment: KiNativ cellular kinase profiling; assay type: cell-based; conditions: A375 cells, 1 μM, 3 hours
[3] = target: CK1a (Homo sapiens, UniProt P48729); experiment: KiNativ cellular kinase profiling; assay type: cell-based; conditions: for Percent inhibition of kinase labeling by ATP-biotin: A375 cells, 1 μM, 3 hours, CK1a, labeling site Lys2; for inhibition at 1 µM: A-375, read-out: Percent inhibition of kinase labeling by ATP-biotin
[4] = target: T2, PKD1 (Homo sapiens, UniProt Q15139); experiment: KiNativ cellular kinase profiling; assay type: cell-based; conditions: for Percent inhibition of kinase labeling by ATP-biotin: A375 cells, 1 μM, 3 hours, PKD1, labeling site Lys1; for inhibition at 1 µM: A-375, read-out: Percent inhibition of kinase labeling by ATP-biotin
T2 sequence (Q15139 1-912): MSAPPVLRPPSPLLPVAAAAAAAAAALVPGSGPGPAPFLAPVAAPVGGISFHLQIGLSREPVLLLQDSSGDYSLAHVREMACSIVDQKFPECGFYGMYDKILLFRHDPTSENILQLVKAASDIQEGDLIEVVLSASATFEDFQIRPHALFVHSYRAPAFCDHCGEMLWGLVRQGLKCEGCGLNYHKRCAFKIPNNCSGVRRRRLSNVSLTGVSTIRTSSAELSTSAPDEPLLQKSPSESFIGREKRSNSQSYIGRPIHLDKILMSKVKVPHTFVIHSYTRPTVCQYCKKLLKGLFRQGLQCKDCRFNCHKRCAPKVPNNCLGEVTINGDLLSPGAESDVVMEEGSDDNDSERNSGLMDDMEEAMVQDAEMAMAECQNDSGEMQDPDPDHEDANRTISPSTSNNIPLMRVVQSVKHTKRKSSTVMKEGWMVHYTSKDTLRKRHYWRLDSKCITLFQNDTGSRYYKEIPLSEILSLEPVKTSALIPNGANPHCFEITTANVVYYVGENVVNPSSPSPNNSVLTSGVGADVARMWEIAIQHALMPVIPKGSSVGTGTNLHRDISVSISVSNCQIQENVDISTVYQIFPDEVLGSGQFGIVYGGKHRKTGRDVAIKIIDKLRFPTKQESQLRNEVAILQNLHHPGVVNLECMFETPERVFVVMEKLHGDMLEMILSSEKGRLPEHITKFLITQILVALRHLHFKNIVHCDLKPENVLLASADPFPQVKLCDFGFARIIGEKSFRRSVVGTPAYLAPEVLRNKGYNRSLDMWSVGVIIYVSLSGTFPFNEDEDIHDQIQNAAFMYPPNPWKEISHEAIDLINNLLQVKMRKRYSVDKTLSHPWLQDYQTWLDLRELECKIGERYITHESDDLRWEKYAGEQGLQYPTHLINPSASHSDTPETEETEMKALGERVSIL

[5] = target: DNAPK (Homo sapiens, UniProt P78527); experiment: KiNativ cellular kinase profiling; assay type: cell-based; conditions: A375 cells, 1 μM, 3 hours, labeling site ATP
[6] = target: PIK3C3 (Homo sapiens, UniProt Q8NEB9); experiment: KiNativ cellular kinase profiling; assay type: cell-based; conditions: A375 cells, 1 μM, 3 hours, PIK3C3, labeling site ATP
[7] = system: ZC1/HGK,ZC2/TNIK, ZC3/MINK; experiment: KiNativ cellular kinase profiling; assay type: cell-based; conditions: A375 cells, 1 μM, 3 hours, labeling site Lys2
[8] = system: JNK; experiment: pulse-chase ATP-biotin binding kinetics assay in A375 cells; assay type: cell-based; conditions: same pulse-chase protocol
Procedure, shortened: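 A375 cells treated with 1 μM test compound for 1–5 h, then washed three times in PBS. Lysed in NP-40/CHAPS buffer for 30 min at 4°C, cleared, and gel-filtered into HEPES kinase buffer (about 5–15 mg/ml protein). Lysate labelled with 5 μM ATP-biotin probe for 1 h, reduced with DTT, alkylated with iodoacetamide, and pulled down on streptavidin for 2 h. Read-out: SDS-PAGE and JNK immunoblot.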

[9] = system: c-Jun phosphorylation in HeLa and A375 cells; experiment: cellular c-Jun phosphorylation, statements for both assay formats; assay type: cell-based; conditions: relative to JNK-IN-5
[10] = target: MET(M250T) (Homo sapiens, UniProt P08581, M1250T); experiment: enzymatic kinase assay on potential off-target; assay type: biochemical
[11] = target: KIT(V559D,T670I) (Homo sapiens, UniProt P10721, T670I/V559D); experiment: KinomeScan dissociation constant; assay type: binding
[12] = system: panel of 442 distinct kinases; experiment: KINOMEscan kinase-binding panel
[13] = target: T3, IRAK1 (Homo sapiens, UniProt P51617); experiment: enzymatic kinase assay on potential off-target; assay type: biochemical; conditions: IC50 (nM) (enzymatic) IRAK1
[14] = target: ERK8 (Homo sapiens, UniProt Q8TD08); experiment: follow-up IC50 determination after enzymatic panel; assay type: biochemical
[15] = target: NUAK1 (Homo sapiens, UniProt O60285); experiment: follow-up IC50 determination after enzymatic panel; assay type: biochemical
[16] = target: KIT(L576P) (Homo sapiens, UniProt P10721, L576P); experiment: KinomeScan dissociation constant; assay type: binding
[17] = system: potential additional kinase targets; experiment: follow-up biochemical and binding assays on potent binding targets; conditions: enzymatic assay or dissociation constant follow-up
[18] = target: T3, IRAK1; experiment: follow-up IC50 determination after enzymatic panel; assay type: biochemical
[19] = target: JNK3 (Homo sapiens, UniProt P53779); experiment: intact protein mass spectrometry of inhibitor-labeled JNK3; assay type: binding; conditions: incubation with JNK3, electrospray mass spectrometry
Chain of JNK3 (P53779 whole entry): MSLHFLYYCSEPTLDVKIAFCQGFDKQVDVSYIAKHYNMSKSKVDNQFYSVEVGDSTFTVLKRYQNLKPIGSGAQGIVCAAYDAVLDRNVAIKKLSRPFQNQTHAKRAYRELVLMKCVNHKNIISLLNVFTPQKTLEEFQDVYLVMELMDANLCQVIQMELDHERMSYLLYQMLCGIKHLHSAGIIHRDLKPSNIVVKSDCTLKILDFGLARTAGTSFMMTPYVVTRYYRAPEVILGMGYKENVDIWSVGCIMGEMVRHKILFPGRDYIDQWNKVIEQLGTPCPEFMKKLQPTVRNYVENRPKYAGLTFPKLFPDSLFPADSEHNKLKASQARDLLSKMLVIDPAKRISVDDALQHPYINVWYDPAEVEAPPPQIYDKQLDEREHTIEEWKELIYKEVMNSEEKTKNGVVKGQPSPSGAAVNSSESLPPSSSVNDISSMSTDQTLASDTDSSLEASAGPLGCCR

Chain of p38a (Q16539 whole entry): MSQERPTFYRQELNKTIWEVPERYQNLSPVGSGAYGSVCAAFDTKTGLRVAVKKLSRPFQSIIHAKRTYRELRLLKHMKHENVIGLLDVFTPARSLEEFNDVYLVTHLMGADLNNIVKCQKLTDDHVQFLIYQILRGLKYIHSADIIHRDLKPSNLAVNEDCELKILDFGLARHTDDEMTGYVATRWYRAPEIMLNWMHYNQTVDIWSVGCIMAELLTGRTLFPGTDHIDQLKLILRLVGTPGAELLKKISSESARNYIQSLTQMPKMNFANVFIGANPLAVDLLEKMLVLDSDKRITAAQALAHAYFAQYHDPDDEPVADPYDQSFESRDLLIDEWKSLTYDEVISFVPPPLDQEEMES
Chain of PIK3C3 (Q8NEB9 whole entry): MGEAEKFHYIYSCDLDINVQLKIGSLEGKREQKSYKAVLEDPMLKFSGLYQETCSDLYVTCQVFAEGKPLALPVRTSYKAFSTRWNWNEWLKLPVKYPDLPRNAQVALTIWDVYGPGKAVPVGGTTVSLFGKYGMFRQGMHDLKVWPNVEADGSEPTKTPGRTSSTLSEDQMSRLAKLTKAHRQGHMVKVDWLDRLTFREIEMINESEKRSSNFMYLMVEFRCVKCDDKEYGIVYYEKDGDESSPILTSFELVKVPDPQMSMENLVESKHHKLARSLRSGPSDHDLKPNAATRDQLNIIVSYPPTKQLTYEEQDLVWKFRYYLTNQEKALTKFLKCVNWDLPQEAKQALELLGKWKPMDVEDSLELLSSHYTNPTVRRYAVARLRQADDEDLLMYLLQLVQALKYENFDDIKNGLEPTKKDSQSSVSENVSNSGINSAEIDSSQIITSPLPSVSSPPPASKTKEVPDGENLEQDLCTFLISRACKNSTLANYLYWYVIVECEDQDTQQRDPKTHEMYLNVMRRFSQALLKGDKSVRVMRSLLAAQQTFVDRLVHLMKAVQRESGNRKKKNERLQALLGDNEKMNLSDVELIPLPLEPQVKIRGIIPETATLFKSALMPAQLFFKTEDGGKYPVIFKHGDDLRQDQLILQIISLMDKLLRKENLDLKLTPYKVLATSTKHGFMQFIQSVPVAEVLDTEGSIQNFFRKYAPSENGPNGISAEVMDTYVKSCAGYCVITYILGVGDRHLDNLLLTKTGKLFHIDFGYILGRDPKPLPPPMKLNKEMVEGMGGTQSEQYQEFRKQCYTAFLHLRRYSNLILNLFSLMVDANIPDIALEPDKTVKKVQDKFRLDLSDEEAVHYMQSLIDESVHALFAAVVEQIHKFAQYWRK
Chain of CK1a (P48729 whole entry): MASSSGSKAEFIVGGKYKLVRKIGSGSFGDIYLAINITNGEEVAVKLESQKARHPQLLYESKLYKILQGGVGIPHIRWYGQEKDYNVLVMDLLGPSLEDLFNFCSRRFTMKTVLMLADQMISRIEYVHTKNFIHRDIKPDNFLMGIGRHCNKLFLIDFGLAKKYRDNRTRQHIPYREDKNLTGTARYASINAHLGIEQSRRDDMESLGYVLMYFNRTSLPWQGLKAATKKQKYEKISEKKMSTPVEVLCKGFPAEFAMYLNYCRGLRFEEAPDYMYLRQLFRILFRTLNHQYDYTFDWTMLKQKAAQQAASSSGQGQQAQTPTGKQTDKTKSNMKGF
T3 sequence (P51617 whole entry, species assumed): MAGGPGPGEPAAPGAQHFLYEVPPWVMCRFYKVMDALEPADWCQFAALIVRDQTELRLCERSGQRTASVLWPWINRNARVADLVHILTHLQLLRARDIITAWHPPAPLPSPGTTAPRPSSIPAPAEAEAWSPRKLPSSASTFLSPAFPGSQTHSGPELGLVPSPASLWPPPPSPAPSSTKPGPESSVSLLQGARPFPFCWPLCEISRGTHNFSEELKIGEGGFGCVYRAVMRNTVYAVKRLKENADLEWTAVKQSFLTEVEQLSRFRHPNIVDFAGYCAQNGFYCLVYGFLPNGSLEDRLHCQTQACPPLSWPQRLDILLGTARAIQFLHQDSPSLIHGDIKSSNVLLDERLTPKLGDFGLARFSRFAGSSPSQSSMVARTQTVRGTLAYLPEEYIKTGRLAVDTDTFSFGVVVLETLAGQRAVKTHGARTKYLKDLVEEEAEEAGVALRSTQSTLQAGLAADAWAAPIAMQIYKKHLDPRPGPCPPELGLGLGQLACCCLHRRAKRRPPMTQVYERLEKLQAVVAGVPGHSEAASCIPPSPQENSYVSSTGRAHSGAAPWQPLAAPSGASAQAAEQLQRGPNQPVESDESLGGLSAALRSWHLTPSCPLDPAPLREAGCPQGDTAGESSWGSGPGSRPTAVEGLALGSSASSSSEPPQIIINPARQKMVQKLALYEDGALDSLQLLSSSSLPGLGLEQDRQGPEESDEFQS
Chain of KIT(L576P) (P10721 26-976 L576P): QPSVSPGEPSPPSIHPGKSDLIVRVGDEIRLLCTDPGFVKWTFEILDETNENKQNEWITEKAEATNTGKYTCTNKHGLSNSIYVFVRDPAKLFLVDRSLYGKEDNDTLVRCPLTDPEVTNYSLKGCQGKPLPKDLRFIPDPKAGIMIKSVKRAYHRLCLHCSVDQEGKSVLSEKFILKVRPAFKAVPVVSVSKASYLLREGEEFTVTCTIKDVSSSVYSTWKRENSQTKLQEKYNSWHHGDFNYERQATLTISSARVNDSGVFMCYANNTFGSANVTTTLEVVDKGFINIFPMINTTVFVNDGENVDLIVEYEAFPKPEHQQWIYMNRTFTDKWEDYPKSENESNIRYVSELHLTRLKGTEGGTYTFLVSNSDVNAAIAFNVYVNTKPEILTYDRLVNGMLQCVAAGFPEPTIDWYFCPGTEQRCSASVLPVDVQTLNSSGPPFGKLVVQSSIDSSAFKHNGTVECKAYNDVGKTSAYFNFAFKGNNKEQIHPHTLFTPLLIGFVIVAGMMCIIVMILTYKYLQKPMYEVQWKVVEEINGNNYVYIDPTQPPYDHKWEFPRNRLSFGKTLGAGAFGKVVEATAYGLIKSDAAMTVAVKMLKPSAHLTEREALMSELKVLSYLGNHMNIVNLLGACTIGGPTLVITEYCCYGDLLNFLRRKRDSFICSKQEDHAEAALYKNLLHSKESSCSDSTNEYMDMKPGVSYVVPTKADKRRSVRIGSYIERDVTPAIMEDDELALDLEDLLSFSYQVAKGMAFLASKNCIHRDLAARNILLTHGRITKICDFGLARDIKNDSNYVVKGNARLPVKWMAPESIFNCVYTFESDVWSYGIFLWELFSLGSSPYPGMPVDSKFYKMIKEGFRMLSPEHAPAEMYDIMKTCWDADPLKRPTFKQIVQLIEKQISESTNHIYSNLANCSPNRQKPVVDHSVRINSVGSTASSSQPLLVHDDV
Chain of KIT(V559D,T670I) (P10721 26-976 V559D/T670I): as the sequence (P10721 26-976 L576P) above, with V534D, P551L, T645I counted along it
Chain of NUAK1 (O60285 whole entry): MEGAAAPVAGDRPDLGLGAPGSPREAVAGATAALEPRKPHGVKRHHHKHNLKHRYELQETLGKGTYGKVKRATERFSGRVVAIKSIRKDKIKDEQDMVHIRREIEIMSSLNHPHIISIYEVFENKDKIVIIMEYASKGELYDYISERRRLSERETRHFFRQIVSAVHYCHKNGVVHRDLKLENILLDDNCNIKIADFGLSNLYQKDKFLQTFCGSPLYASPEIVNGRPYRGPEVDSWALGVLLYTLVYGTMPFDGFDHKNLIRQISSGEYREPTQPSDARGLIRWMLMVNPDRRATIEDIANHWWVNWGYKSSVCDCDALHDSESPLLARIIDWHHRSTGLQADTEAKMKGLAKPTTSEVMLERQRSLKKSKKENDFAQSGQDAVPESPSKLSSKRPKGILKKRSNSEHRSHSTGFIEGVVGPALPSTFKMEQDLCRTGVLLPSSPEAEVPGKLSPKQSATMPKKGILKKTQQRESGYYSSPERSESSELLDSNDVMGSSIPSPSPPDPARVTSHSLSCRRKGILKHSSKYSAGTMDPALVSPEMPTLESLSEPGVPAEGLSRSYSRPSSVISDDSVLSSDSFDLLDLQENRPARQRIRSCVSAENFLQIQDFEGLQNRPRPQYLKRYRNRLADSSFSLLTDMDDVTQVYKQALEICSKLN
Chain of ERK8 (Q8TD08 whole entry): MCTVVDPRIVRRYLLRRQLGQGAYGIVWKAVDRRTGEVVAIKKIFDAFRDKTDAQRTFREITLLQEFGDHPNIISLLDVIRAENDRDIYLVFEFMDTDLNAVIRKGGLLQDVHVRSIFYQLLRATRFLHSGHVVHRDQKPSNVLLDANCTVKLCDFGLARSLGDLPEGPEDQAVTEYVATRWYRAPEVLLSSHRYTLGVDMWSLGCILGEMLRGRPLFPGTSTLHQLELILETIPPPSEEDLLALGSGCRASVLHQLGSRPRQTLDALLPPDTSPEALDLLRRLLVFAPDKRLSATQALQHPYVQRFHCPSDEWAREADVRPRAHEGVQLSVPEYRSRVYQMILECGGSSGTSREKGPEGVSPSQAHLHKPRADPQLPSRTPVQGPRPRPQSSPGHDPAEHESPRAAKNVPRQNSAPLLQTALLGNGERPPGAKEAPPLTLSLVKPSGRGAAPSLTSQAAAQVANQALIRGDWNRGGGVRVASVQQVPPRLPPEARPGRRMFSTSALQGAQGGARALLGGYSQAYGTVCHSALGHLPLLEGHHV

Row | inhibition at 1 µM [3] [%] | inhibition at 1 µM [4] [%] | Structure (SMILES) | Percent inhibition of kinase labeling by ATP-biotin ([1]; first of two table lines) [%] | Percent inhibition of kinase labeling by ATP-biotin ([1]; second of two table lines) [%] | Percent inhibition of kinase labeling by ATP-biotin ([2]; labeling site Lys2) [%] | Percent inhibition of kinase labeling by ATP-biotin ([2]; labeling site Other) [%] | Percent inhibition of kinase labeling by ATP-biotin [3] [%] | Percent inhibition of kinase labeling by ATP-biotin [4] [%] | Percent inhibition of kinase labeling by ATP-biotin ([5]; first of two table lines) [%] | Percent inhibition of kinase labeling by ATP-biotin ([5]; second of two table lines) [%] | Percent inhibition of kinase labeling by ATP-biotin ([6]; first of two table lines) [%] | Percent inhibition of kinase labeling by ATP-biotin ([6]; second of two table lines) [%] | Percent inhibition of kinase labeling by ATP-biotin [7] [%] | further results
1 |  |  | CCC(=O)Nc1cccc(C(=O)Nc2ccc(Nc3nccc(-c4cccnc4)n3)cc2)c1 [JNK-IN-6] | −4.7 | 35.7 | 32.6 | 12.4 | 19.5 | 28.7 | 51.1 | 31.7 | 26.5 | 3.1 | 8.8 | protection of JNK from labeling by ATP-biotin [8]: incapable of protecting JNK from labeling by ATP-biotin; fold loss in potency / fold higher IC50 for cellular JNK inhibition [9]: 50 fold
2 | 61.1 | 29.4 | CN(C)C/C=C/C(=O)Nc1cccc(C(=O)Nc2ccc(Nc3nccc(-c4c(-c5ccccc5)nn5ccccc45)n3)cc2)c1 [JNK-IN-11] |  |  |  |  |  |  |  |  |  |  | 65.1 | 
3 | -13.6 | 8.6 | Cc1cc(NC(=O)c2cccc(NC(=O)/C=C/CN(C)C)c2)ccc1Nc1nccc(-c2cccnc2)n1 [JNK-IN-8] |  |  |  |  |  |  |  |  |  |  | −11.3 | IC50 [10]: > 10 µM; Kd [11]: 0.056 µM
4 |  |  | CN(C)C/C=C/C(=O)Nc1cccc(C(=O)Nc2ccc(Nc3nccc(/C(C#N)=C4\Nc5ccccc5S4)n3)cc2)c1 [JNK-IN-12] | 43.9 | 42.6 | −28 | −13.8 | −96 | −21.6 | −65.4 | −80.7 | 7.5 | −0.5 | −25.5 | S (10) score (ratio number of kinases inhibited more than 90 percent) ([12]; screening concentration 1 μM): 0.025

Row | Structure (SMILES) | inhibition at 1 µM [3] [%] | inhibition at 1 µM [4] [%] | Percent inhibition of kinase labeling by ATP-biotin ([1]; first of two table lines) [%] | Percent inhibition of kinase labeling by ATP-biotin ([1]; second of two table lines) [%] | Percent inhibition of kinase labeling by ATP-biotin ([2]; labeling site Lys2) [%] | Percent inhibition of kinase labeling by ATP-biotin ([2]; labeling site Other) [%] | Percent inhibition of kinase labeling by ATP-biotin [3] [%] | Percent inhibition of kinase labeling by ATP-biotin [4] [%] | Percent inhibition of kinase labeling by ATP-biotin ([5]; first of two table lines) [%] | Percent inhibition of kinase labeling by ATP-biotin ([5]; second of two table lines) [%] | Percent inhibition of kinase labeling by ATP-biotin ([6]; first of two table lines) [%] | Percent inhibition of kinase labeling by ATP-biotin ([6]; second of two table lines) [%] | Percent inhibition of kinase labeling by ATP-biotin [7] [%] | further results
5 | CN(C)C/C=C/C(=O)Nc1cccc(C(=O)Nc2ccc(Nc3nccc(-c4cccnc4)n3)cc2)c1 [JNK-IN-7] | -20.2 | 2 |  |  |  |  |  |  |  |  |  |  | 8.3 | IC50 [13]: ~10 nM; IC50 [14]: < 0.2 µM; number of kinases with binding inhibition of 95% or more ([12]; 1.0 μM): approximately 14 kinases; IC50 [15]: < 0.2 µM; Kd [16]: 0.04 µM; number of additional kinases with Kd or IC50 of 100 nM or less [17]: eight; IC50 [18]: < 0.2 µM; covalent modification of JNK3 (mass spectrometry) [19]: addition of a single molecule of inhibitor to the protein and labeling of Cys154
